Source: PubChem (several laboratories)
STAT3 act – activators of IL-6 induced STAT3 signaling | U3A cells, IL-6 STAT3-luciferase reporter, luminescence; 100% = signal with IL-6 EC80 alone | activation (% of control), % at 5.6 µM | 190,000 tested, 0.91% active | AID 871;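 active = activation above the screen-wide mean of compound activation plus 3 SD, cut at about 130% in these data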;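 note: 0% = background luminescence of wells with medium and substrate only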
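Material: human STAT1-deficient U3A cells with stable STAT3-luciferase reporter / Probe or stimulus: IL-6 stimulus at 33 ng/mL final / Schedule: 1 h compound pre-exposure, 6 h IL-6 stimulation, 37 °C / Technique: luminescence / Read-out basis: percent of IL-6-only median luminescence / Control set: IL-6-only high control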
NF-kB expr up – compounds increasing NF-kB expression in human neuronal cells | NF-kB reporter expression; hits give high values | fold change at 12.5 µM | 190,000 tested, 1.6% active; in the data active = fold change above about 3.3
STAT1 activator – increases IFN-gamma driven STAT1 reporter signal; NIH 3T3 STAT1-luciferase reporter, luminescence; 100% = IFN-gamma alone, no compound; activation (% of control), % at 5.5 µM; 200,000 tested, 2.6% active; AID 932;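 active = activation above the screen-wide mean activation plus 3 SD, cut at about 130% in these data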;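 note: raw ratio to IFN-gamma control signal so 100% means no change and 0% no light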
STAT3 blocker – reduces IL-6 driven STAT3 reporter signal; 190,000 tested, 0.89% active; U3A cells, IL-6 STAT3-luciferase reporter, luminescence; host cell line lacks STAT1; AID 862; inhibition, % at 5.5 µM;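 active = inhibition above the mean inhibition across all screened compounds plus 3 SD, cut at about 44% in these data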;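 note: 0% = DMSO only wells and 100% = 100 µM nifuroxazide control wells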
STAT1 inh – STAT1 signaling inhibition; NIH 3T3 STAT1-luciferase reporter, IFN-gamma, luminescence; inhibition, % at 5.5 µM; 200,000 tested, 0.35% active;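 active = inhibition above a set limit, the mean inhibition across all tested compounds plus 3 SD, cut at about 34% in these data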;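 note: 0% = IFN-gamma with DMSO and 100% = IFN-gamma with 300 µM nifuroxazide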
APP 5'UTR act – APP 5'UTR luciferase reporter activation | SH-SY5Y APP 5'UTR luciferase reporter, luminescence; zero percent = DMSO vehicle wells | activation, % at 2 µM | 190,000 tested, 1% active | AID 1276;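 active = activation above a set limit, based on mean plus 3 SD of controls, cut at about 140% in these data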
STAT1 activ conf – confirmation of STAT1 signaling activators | shares compounds with STAT1 activator | NIH 3T3 STAT1-luciferase reporter, IFN-gamma potentiation, luminescence; 100% = IFN-gamma EC80 alone, no compound | activation (% of control), % at 5.7 µM | 1,200 tested, 97% active;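 active = activation above a set limit carried over from the earlier primary STAT1 screen, cut at about 140% in these data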;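 note: simple ratio to median IFN-gamma plus DMSO wells so 0% means no light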
NFkB act STAT1ct – NF-kappaB activation in STAT1 activator counter-screen | shares compounds with STAT1 activator | HEK293T NF-kB luciferase reporter, TNF-alpha stimulated, luminescence; 100% = TNF-alpha with vehicle only | activation (% of control), % at 5.7 µM | 1,200 tested, 43% active | AID 1306;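 active = activation above the mean of solvent-only control wells plus 3 SD, set per campaign, cut at about 130% in these data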;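 note: TNF-alpha given at a submaximal dose yielding about 80% of full reporter signal; values are well signal over median control so 100% means no change and 0% no light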
STAT3 act STAT1c – activates human STAT3, counter-screen to STAT1 activators | shares compounds with STAT1 activator | U3A cells STAT3-luciferase reporter, IL-6, luminescence; cells lack STAT1; 100 = IL-6 alone, no compound effect | activation (% of control), % at 5.7 µM | 1,200 tested, 46% active | AID 1316;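 active = activation above the solvent-only control well mean plus 3 SD, set per plate batch, cut at about 110% in these data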;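 note: 0% = no luminescence and 100% = median IL-6 plus DMSO wells; higher means more STAT3 reporter activation so hits are non-selective activators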
* marks the source's active call; other numbers are inactive results. A selection: hits, their analogues and other compounds. The true share with any hit is near 4.9%.

What do the screens show for `O=C(Cn1cnc2c(cnn2-c2ccccc2)c1=O)Nc1cc(S(=O)(=O)N2CCOCC2)ccc1Cl`?
STAT3 act: 98; NF-kB expr up: 1.2; STAT1 activator: 101; STAT3 blocker: 3; STAT1 inh: -1; APP 5'UTR act: -4

How did O=C1c2ccccc2S(=O)(=O)N1CC1CC(c2ccccc2Cl)=NO1 (centres undefined) do in these assays?
STAT3 act: 107; NF-kB expr up: 4.9*; STAT1 activator: 161*; STAT3 blocker: -4; STAT1 inh: -67; APP 5'UTR act: 47; STAT1 activ conf: 198*; NFkB act STAT1ct: 129; STAT3 act STAT1c: 126*

Results for Cc1ccsc1/C=N/Nc1nc(Cl)c(Cl)cc1Cl ?
STAT3 act: 117; NF-kB expr up: 1.1; STAT1 activator: 126; STAT3 blocker: -18; STAT1 inh: -30; APP 5'UTR act: 28

How did CCCCNc1nc(N)nc(-c2cc(Cl)ccc2O)n1 do in these assays?
STAT3 act: 110; NF-kB expr up: 1.6; STAT1 activator: 178*; STAT3 blocker: -7; STAT1 inh: -89; APP 5'UTR act: 155*; STAT1 activ conf: 230*; NFkB act STAT1ct: 145*; STAT3 act STAT1c: 154*

How did COc1ccc(NC(=O)Nc2ccc(Br)cn2)cc1 do in these assays?
STAT3 act: 97; NF-kB expr up: 2.2; STAT1 activator: 169*; STAT3 blocker: 3; STAT1 inh: -74; APP 5'UTR act: 94; STAT1 activ conf: 160*; NFkB act STAT1ct: 120; STAT3 act STAT1c: 91

Results for CC(=O)Nc1ccc(NC(=O)Cn2cnc3c(cnn3C(C)(C)C)c2=O)cc1 ?
STAT3 act: 111; NF-kB expr up: 1.5; STAT1 activator: 103; STAT3 blocker: -10; STAT1 inh: -3; APP 5'UTR act: 12

What do the screens show for `c1ccc(C2OC3c4cccc5cccc(c45)C3N2c2ccccc2)cc1` (centres undefined)?
STAT3 act: 101; NF-kB expr up: 1.5; STAT1 activator: 104; STAT3 blocker: 0; STAT1 inh: -5; APP 5'UTR act: 2

How did CCCCCCNS(=O)(=O)c1ccc(NC(=O)C2CCCO2)cc1 (centres undefined) do in these assays?
STAT3 act: 97; NF-kB expr up: 0.85; STAT1 activator: 96; STAT3 blocker: 2; STAT1 inh: 4; APP 5'UTR act: 16

What do the screens show for `Cc1ccc(C(=O)NC(=S)N2CCN(C(=O)OC(C)(C)C)CC2)cc1Br`?
STAT3 act: 100; NF-kB expr up: 0.94; STAT1 activator: 101; STAT3 blocker: 8; STAT1 inh: -3; APP 5'UTR act: 13

How did Cc1ccc(NC(=O)C2CCCN2S(=O)(=O)c2ccc3c(c2)n(C)c(=O)c(=O)n3C)cc1C (centres undefined) do in these assays?
STAT3 act: 106; NF-kB expr up: 0.78; STAT1 activator: 99; STAT3 blocker: -7; STAT1 inh: 1; APP 5'UTR act: 13

How did c1ccc(OCCSc2nnnn2-c2ccccc2)cc1 do in these assays?
STAT3 act: 100; NF-kB expr up: 6.5*; STAT1 activator: 160*; STAT3 blocker: 4; STAT1 inh: -66; APP 5'UTR act: 170*; STAT1 activ conf: 204*; NFkB act STAT1ct: 123; STAT3 act STAT1c: 117*

How did CC1=Nc2ccccc2N=C(NC(=O)c2ccccc2)C1c1ccc(Cl)cc1 (centres undefined) do in these assays?
STAT3 act: 95; NF-kB expr up: 0.57; STAT1 activator: 88; STAT3 blocker: 10; STAT1 inh: 12; APP 5'UTR act: 5

How did COc1cc2cc(C(=O)O)[nH]c2c(OC)c1OC do in these assays?
STAT3 act: 100; NF-kB expr up: 1.3; STAT1 activator: 103; STAT3 blocker: 6; STAT1 inh: -4; APP 5'UTR act: 10

How did COc1cccc(-n2nc(C(C)=O)c(=O)[nH]c2=O)c1 do in these assays?
STAT3 act: 121; NF-kB expr up: 1.1; STAT1 activator: 112; STAT3 blocker: -16; STAT1 inh: -13; APP 5'UTR act: 20

What do the screens show for `Cc1ccc(NC(=O)c2noc3c2CCCCC3)cc1`?
STAT3 act: 92; NF-kB expr up: 8.1*; STAT1 activator: 156*; STAT3 blocker: 13; STAT1 inh: -61; APP 5'UTR act: 140*; STAT1 activ conf: 243*; NFkB act STAT1ct: 136*; STAT3 act STAT1c: 105

What do the screens show for `Clc1ccc(-c2cnc(Oc3ccccc3)nc2)cc1`?
STAT3 act: 100; NF-kB expr up: 2.4; STAT1 activator: 153*; STAT3 blocker: 2; STAT1 inh: -59; APP 5'UTR act: 138*; STAT1 activ conf: 190*; NFkB act STAT1ct: 142*; STAT3 act STAT1c: 109

Results for Cc1cc(Cl)ccc1OCCCC(N)=O ?
STAT3 act: 95; NF-kB expr up: 0.94; STAT1 activator: 100; STAT3 blocker: 12; STAT1 inh: 0; APP 5'UTR act: -6

How did O=C(Nc1ccc(NC(=O)C23CC4CC(CC(C4)C2)C3)cn1)c1ccco1 do in these assays?
STAT3 act: 108; NF-kB expr up: 1.8; STAT1 activator: 185*; STAT3 blocker: -8; STAT1 inh: -93; APP 5'UTR act: 95; STAT1 activ conf: 222*; NFkB act STAT1ct: 142*; STAT3 act STAT1c: 123*

How did CCN(CC)c1ccc(NC(=O)c2cccc(C)c2OC)c(C)c1 do in these assays?
STAT3 act: 97; NF-kB expr up: 4.2*; STAT1 activator: 152*; STAT3 blocker: 9; STAT1 inh: -57; APP 5'UTR act: 98; STAT1 activ conf: 175*; NFkB act STAT1ct: 137*; STAT3 act STAT1c: 106

How did COc1cccc(C2CCCN2Cc2nc(-c3cnccn3)no2)c1 (centres undefined) do in these assays?
STAT3 act: 106; NF-kB expr up: 0.91; STAT1 activator: 101; STAT3 blocker: -4; STAT1 inh: -3; APP 5'UTR act: -12

What do the screens show for `CCn1ccc(C(=O)Nc2ccc(N(C)C(C)=O)cc2)n1`?
STAT3 act: 106; NF-kB expr up: 1.9; STAT1 activator: 104; STAT3 blocker: -3; STAT1 inh: -4; APP 5'UTR act: 25

Results for Cc1c(-c2nc(N)nc(Nc3ccc(F)cc3)n2)oc2ccccc12 ?
STAT3 act: 102; NF-kB expr up: 3.3*; STAT1 activator: 156*; STAT3 blocker: 0; STAT1 inh: -65; APP 5'UTR act: 152*; STAT1 activ conf: 183*; NFkB act STAT1ct: 142*; STAT3 act STAT1c: 106
